Calls of active or inactive are those of the source. No cut-off for these calls is given here. Non-standard residues stand in square brackets, D forms with d. Residues, ends and D or L forms follow the SMILES beside them. ξ: configuration not given here. ξDap = NCC(N)C(=O)O
How the values were obtained:
[1] = biological target: T1, Neuropeptide Y receptor type 5 (Homo sapiens) (UniProt Q15761); experiment: Agonist activity at human neuropeptide Y Y5 receptor expressed in COS-7 cells cotransfected with chimeric Gi/q protein assessed as inositol phosphate accumulation at 1 uM after 2 hrs by anion exchange chromatography; assay type: functional, cell-based
T1 sequence (whole entry): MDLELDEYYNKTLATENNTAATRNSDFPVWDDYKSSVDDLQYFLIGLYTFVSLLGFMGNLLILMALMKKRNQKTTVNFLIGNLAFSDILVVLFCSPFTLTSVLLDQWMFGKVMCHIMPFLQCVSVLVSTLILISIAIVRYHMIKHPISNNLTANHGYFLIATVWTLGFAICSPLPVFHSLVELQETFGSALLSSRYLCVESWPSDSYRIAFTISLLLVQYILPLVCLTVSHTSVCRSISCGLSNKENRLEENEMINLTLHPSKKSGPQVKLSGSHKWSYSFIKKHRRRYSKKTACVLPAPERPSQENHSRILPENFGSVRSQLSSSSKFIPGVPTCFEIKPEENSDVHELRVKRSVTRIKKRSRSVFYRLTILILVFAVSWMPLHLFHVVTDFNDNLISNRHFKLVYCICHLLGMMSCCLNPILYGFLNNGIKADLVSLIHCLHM
Method in brief: (§1)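 COS-7 cells stably co-expressing the corresponding human Y receptor plus a chimeric Gi/q protein; single high concentration tested in inositol phosphate accumulation; response as % of NPY response at each receptor; SEM over two biological replicates.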

[2] = biological target: T2, Growth hormone secretagogue receptor type 1 (Homo sapiens, UniProt Q92847); experiment: Inverse agonist activity at human GHSR1a receptor expressed in COS-7 cells assessed as inositol phosphate accumulation after 2 hrs by anion exchange chromatography; assay type: functional, cell-based
T2 sequence (Q92847 whole entry, the tested form may be a part): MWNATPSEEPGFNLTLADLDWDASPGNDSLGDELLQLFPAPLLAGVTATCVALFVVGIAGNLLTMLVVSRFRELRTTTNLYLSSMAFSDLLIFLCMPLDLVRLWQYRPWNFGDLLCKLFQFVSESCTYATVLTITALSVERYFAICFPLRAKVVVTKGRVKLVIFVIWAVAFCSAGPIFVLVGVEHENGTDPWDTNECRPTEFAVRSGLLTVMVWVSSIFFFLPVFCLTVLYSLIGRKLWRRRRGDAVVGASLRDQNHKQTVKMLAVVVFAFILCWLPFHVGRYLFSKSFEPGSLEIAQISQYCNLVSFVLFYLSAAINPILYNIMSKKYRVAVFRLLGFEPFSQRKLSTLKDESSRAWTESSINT

[3] = biological target: T2, Growth hormone secretagogue receptor type 1; experiment: Displacement of [125I]ghrelin from human eYFP-fused ghrelin receptor expressed in COS7 cells after 75 mins by competitive receptor binding assay; assay type: cell-based, COS-7
[4] = biological target: T3, Neuropeptide Y receptor type 2 (Homo sapiens) (UniProt P49146); experiment: Agonist activity at human neuropeptide Y Y2 receptor expressed in COS-7 cells cotransfected with chimeric Gi/q protein assessed as inositol phosphate accumulation after 2 hrs by anion exchange chromatography relative to control; assay type: functional, cell-based
T3 sequence (whole entry): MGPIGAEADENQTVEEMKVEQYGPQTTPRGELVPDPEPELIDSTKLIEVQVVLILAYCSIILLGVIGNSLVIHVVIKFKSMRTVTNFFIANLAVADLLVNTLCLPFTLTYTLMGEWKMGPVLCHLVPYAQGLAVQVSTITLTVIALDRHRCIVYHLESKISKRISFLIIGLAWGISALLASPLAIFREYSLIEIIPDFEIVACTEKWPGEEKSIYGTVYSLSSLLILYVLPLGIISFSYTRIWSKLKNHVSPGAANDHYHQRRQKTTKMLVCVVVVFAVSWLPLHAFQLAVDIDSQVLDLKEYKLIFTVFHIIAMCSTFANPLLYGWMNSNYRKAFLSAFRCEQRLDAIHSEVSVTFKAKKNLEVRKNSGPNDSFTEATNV
Method in brief: (§2)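 Inositol phosphate turnover in COS-7 cells stably co-expressing human Y2 receptor and chimeric Gi/q protein; concentration-response curves, responses as % of maximum Y2 activity; SEM over two biological replicates.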

[5] = biological target: T4, Neuropeptide Y receptor type 2 (Homo sapiens, UniProt P49146); experiment: Agonist activity at human neuropeptide Y Y2 receptor expressed in COS-7 cells cotransfected with chimeric Gi/q protein assessed as inositol phosphate accumulation after 2 hrs by anion exchange chromatography; assay type: functional, cell-based; method in brief: as §2
T4 sequence (P49146 whole entry): T3 sequence (whole entry)

[6] = biological target: Neuropeptide Y receptor type 4 (Homo sapiens) (UniProt P50391); experiment: Agonist activity at human neuropeptide Y Y4 receptor expressed in COS-7 cells cotransfected with chimeric Gi/q protein assessed as inositol phosphate accumulation at 1 uM after 2 hrs by anion exchange chromatography; assay type: functional, cell-based; method in brief: as §1
Sequence of Neuropeptide Y receptor type 4 (Homo sapiens) (P50391 whole entry): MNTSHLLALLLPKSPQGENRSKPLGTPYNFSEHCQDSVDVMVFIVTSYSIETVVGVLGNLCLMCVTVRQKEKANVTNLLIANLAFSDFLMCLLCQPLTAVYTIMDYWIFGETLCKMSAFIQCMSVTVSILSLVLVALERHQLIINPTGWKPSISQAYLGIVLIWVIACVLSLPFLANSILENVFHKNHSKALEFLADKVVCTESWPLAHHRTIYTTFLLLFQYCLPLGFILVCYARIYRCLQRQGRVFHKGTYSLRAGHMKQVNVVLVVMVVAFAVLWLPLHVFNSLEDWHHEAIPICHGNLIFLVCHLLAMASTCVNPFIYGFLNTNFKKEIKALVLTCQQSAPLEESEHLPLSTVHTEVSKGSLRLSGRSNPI

[7] = biological target: T5, Neuropeptide Y receptor type 1 (Homo sapiens) (UniProt P25929); experiment: Agonist activity at human neuropeptide Y Y1 receptor expressed in COS-7 cells cotransfected with chimeric Gi/q protein assessed as inositol phosphate accumulation at 1 uM after 2 hrs by anion exchange chromatography; assay type: functional, cell-based; method in brief: as §1
T5 sequence (whole entry): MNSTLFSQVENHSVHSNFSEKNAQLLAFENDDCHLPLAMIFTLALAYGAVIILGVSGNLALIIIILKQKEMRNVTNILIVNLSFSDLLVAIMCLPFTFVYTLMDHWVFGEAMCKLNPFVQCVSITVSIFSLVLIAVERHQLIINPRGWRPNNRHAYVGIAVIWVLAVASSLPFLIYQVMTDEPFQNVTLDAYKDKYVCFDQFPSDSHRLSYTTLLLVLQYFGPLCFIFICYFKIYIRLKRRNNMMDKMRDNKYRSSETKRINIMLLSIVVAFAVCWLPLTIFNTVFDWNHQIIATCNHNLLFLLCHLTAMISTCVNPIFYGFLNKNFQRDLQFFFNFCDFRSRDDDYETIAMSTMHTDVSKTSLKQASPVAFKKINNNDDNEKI

[8] = biological target: T4, Neuropeptide Y receptor type 2; experiment: Displacement of [125I]PYY from human neuropeptide Y Y2 receptor expressed in HEK293 cells cotransfected with eYFP fusion protein after 2 hrs by competitive receptor binding assay; assay type: cell-based
Method in brief: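 Competitive binding against 125I-PYY in HEK-293 cells stably expressing human Y2 receptor; concentration-response curves.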

[9] = biological target: T2, Growth hormone secretagogue receptor type 1; experiment: Inverse agonist activity at human GHSR1a receptor expressed in COS-7 cells assessed as inositol phosphate accumulation after 2 hrs by anion exchange chromatography relative to control; assay type: functional, cell-based
Mus musculus [10] = experiment: Decrease in food intake in diet-induced obese C57BL/6JRj mouse at 0.25 nM/h, sc administered via osmotic minipumps daily for 14 days; assay type: functional, organism-based
Mus musculus [11] = experiment: Effect on food intake in diet-induced obese C57BL/6JRj mouse at 500 nM/kg, sc; assay type: functional, organism-based
Method in brief: (§3)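 Freely fed diet-induced obese mice, saline control group; single acute dose, SC at 500 nM/kg or IP at 50, 100 or 250 nM/kg; cumulative food intake and body weight recorded.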

Mus musculus [12] = experiment: Effect on food intake in diet-induced obese C57BL/6JRj mouse at 50 to 250 nM/kg, ip; assay type: functional, organism-based; method in brief: as §3
Mus musculus [13] = experiment: Effect on body weight in diet-induced obese C57BL/6JRj mouse at 50 to 250 nM/kg, ip; assay type: functional, organism-based; method in brief: as §3
Mus musculus [14] = experiment: Effect on body weight in diet-induced obese C57BL/6JRj mouse at 500 nM/kg, sc; assay type: functional, organism-based; method in brief: as §3

Compound	Efficacy [1]	EC50 [2]	Efficacy [4]	EC50 [5]	Efficacy [6]	Efficacy [7]	Efficacy [9]	also measured
CC(=O)N[C@@H](CCCCNC(=O)CCCCCNC(=O)[C@H](CCC(N)=O)NC(=O)[C@H](CC(C)C)NC(=O)[C@@H](Cc1c[nH]c2ccccc12)NC(=O)[C@H](Cc1ccccc1)NC(=O)[C@@H](Cc1cccc2ccccc12)NC(=O)[C@@H](N)CCCCN)C(=O)N[C@@H](CC(C)C)C(=O)N[C@@H](CCCNC(=N)N)C(=O)N[C@@H](Cc1cnc[nH]1)C(=O)N[C@@H](Cc1ccc(O)cc1)C(=O)N[C@@H](CC(C)C)C(=O)N[C@@H](CC(N)=O)C(=O)N[C@@H](CC(C)C)C(=O)N[C@@H](CC(C)C)C(=O)N[C@H](C(=O)N[C@@H](CCCNC(=N)N)C(=O)N[C@@H](CCC(N)=O)C(=O)N[C@@H](CCCNC(=N)N)C(=O)N[C@@H](Cc1ccc(O)cc1)C(N)=O)[C@@H](C)O	> 56%	88.3 nM	84%	3.9 nM	35%	> 66%	85%	IC50 [3]: 78.2 nM; IC50 [8]: 9 nM
CC(=O)N[C@@H](CC(C)C)C(=O)N[C@@H](CCCNC(=N)N)C(=O)N[C@@H](Cc1cnc[nH]1)C(=O)N[C@@H](Cc1ccc(O)cc1)C(=O)N[C@@H](CC(C)C)C(=O)N[C@@H](CC(N)=O)C(=O)N[C@@H](CC(C)C)C(=O)N[C@@H](CC(C)C)C(=O)N[C@H](C(=O)N[C@@H](CCCNC(=N)N)C(=O)N[C@@H](CCC(N)=O)C(=O)N[C@@H](CCCNC(=N)N)C(=O)N[C@@H](Cc1ccc(O)cc1)C(N)=O)[C@@H](C)O (Ac-LRHYLNLLTRQRY-NH2)	–	–	–	–	–	–	–	inhibition (Mus musculus [10]): inactive; Activity (Mus musculus [11]): inactive; Activity (Mus musculus [12]): inactive; Activity (Mus musculus [13]): inactive; Activity (Mus musculus [14]): inactive
CC(=O)N[C@@H](CCCCN)C(=O)N[C@@H](CC(C)C)C(=O)N[C@@H](CCCNC(=N)N)C(=O)N[C@@H](Cc1cnc[nH]1)C(=O)N[C@@H](Cc1ccc(O)cc1)C(=O)N[C@@H](CC(C)C)C(=O)N[C@@H](CC(N)=O)C(=O)N[C@@H](CC(C)C)C(=O)N[C@@H](CC(C)C)C(=O)N[C@H](C(=O)N[C@@H](CCCNC(=N)N)C(=O)N[C@@H](CCC(N)=O)C(=O)N[C@@H](CCCNC(=N)N)C(=O)N[C@@H](Cc1ccc(O)cc1)C(N)=O)[C@@H](C)O (Ac-KLRHYLNLLTRQRY-NH2)	–	> 1000 nM	68%	0.5 nM	–	–	–	–
CC(=O)N[C@@H](CNC(=O)CCC(=O)N[C@@H](CCCCN)C(=O)N[C@@H](CCCCN)C(=O)N[C@H](Cc1cccc2ccccc12)C(=O)N[C@@H](Cc1ccccc1)C(=O)N[C@H](Cc1c[nH]c2ccccc12)C(=O)N[C@@H](CC(C)C)C(=O)N[C@@H](CC(C)C)C(N)=O)C(=O)N[C@@H](CC(C)C)C(=O)N[C@@H](CCCNC(=N)N)C(=O)N[C@@H](Cc1cnc[nH]1)C(=O)N[C@@H](Cc1ccc(O)cc1)C(=O)N[C@@H](CC(C)C)C(=O)N[C@@H](CC(N)=O)C(=O)N[C@@H](CC(C)C)C(=O)N[C@@H](CC(C)C)C(=O)N[C@H](C(=O)N[C@@H](CCCNC(=N)N)C(=O)N[C@@H](CCC(N)=O)C(=O)N[C@@H](CCCNC(=N)N)C(=O)N[C@@H](Cc1ccc(O)cc1)C(N)=O)[C@@H](C)O	–	–	–	–	–	–	–	EC50 ([2]; cos-7): 110 nM; IC50 ([3]; cos-7): 70.4 nM; EC50 ([5]; cos-7): 2 nM; IC50 ([8]; hek293): 9.7 nM
CC(=O)NC(CN)C(=O)N[C@@H](CC(C)C)C(=O)N[C@@H](CCCNC(=N)N)C(=O)N[C@@H](Cc1cnc[nH]1)C(=O)N[C@@H](Cc1ccc(O)cc1)C(=O)N[C@@H](CC(C)C)C(=O)N[C@@H](CC(N)=O)C(=O)N[C@@H](CC(C)C)C(=O)N[C@@H](CC(C)C)C(=O)N[C@H](C(=O)N[C@@H](CCCNC(=N)N)C(=O)N[C@@H](CCC(N)=O)C(=O)N[C@@H](CCCNC(=N)N)C(=O)N[C@@H](Cc1ccc(O)cc1)C(N)=O)[C@@H](C)O (some centres not stated) (Ac-[ξDap]LRHYLNLLTRQRY-NH2)	–	–	77%	0.4 nM	–	–	–	–

The next lines start with results.

Efficacy [1]	EC50 [2]	Efficacy [4]	EC50 [5]	Efficacy [6]	Efficacy [7]	Efficacy [9]	Compound	also measured
33%	–	82%	–	< 25%	< 25%	78%	CC(=O)NC(CNC(=O)CCC(=O)N[C@@H](CCCCN)C(=O)N[C@@H](CCCCN)C(=O)N[C@@H](Cc1cccc2ccccc12)C(=O)N[C@@H](Cc1ccccc1)C(=O)N[C@H](Cc1c[nH]c2ccccc12)C(=O)N[C@@H](CC(C)C)C(=O)N[C@@H](CC(C)C)C(N)=O)C(=O)N[C@@H](CC(C)C)C(=O)N[C@@H](CCCNC(=N)N)C(=O)N[C@@H](Cc1cnc[nH]1)C(=O)N[C@@H](Cc1ccc(O)cc1)C(=O)N[C@@H](CC(C)C)C(=O)N[C@@H](CC(N)=O)C(=O)N[C@@H](CC(C)C)C(=O)N[C@@H](CC(C)C)C(=O)N[C@H](C(=O)N[C@@H](CCCNC(=N)N)C(=O)N[C@@H](CCC(N)=O)C(=O)N[C@@H](CCCNC(=N)N)C(=O)N[C@@H](Cc1ccc(O)cc1)C(N)=O)[C@@H](C)O (some centres not stated)	–
> 56%	99.9 nM	86%	1.7 nM	46%	> 66%	88%	CC(=O)N[C@@H](CCCCNC(=O)CCNC(=O)[C@H](CCC(N)=O)NC(=O)[C@H](CC(C)C)NC(=O)[C@@H](Cc1c[nH]c2ccccc12)NC(=O)[C@H](Cc1ccccc1)NC(=O)[C@@H](Cc1cccc2ccccc12)NC(=O)[C@@H](N)CCCCN)C(=O)N[C@@H](CC(C)C)C(=O)N[C@@H](CCCNC(=N)N)C(=O)N[C@@H](Cc1cnc[nH]1)C(=O)N[C@@H](Cc1ccc(O)cc1)C(=O)N[C@@H](CC(C)C)C(=O)N[C@@H](CC(N)=O)C(=O)N[C@@H](CC(C)C)C(=O)N[C@@H](CC(C)C)C(=O)N[C@H](C(=O)N[C@@H](CCCNC(=N)N)C(=O)N[C@@H](CCC(N)=O)C(=O)N[C@@H](CCCNC(=N)N)C(=O)N[C@@H](Cc1ccc(O)cc1)C(N)=O)[C@@H](C)O	IC50 [3]: 126 nM; IC50 [8]: 14.7 nM

From ChEMBL document CHEMBL3576822 (J Med Chem, 2015)
